We go through 38 molecules from ChEMBL document CHEMBL4513216, “Probing the Open Global Health Chemical Diversity Library for Multistage-Active Starting Points for Next-Generation Antimalarials” (ACS Infect Dis, 2020).

A short description of the data set: Toxicity liver stage against HepG2, at 10uM. It counts as cell-based. Further details: test concentration 10 uM, cell line HepG2-A16-CD81EGFP. The following applies: human, HepG2-A16-CD81EGFP cells; read-out: INHIBITION
In short, it runs like this:
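Uninfected HepG2-A16-CD81EGFP cells, 3 × 10^3 per well, 1536-well, plated on prespotted compound at 10 μM final, parasite-free screening media added to match infected plates; puromycin 10 μM positive, DMSO 0.5% negative; run in parallel with 48 h PbLuc assay at 37 °C, 5% CO2; viability by CellTiter-Glo luminescence, normalized to controls.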
As for `CS(=O)(=O)NC[C@H]1Cn2c(-c3ccc(Cl)cc3)cnc2CO1`, the cytotoxicity at 10 µM is -3.58%.
For the molecule `CN(Cc1ccccc1)CC1CC2(CO1)CN(Cc1cnn(C)c1)C2` (stereo not drawn), the cytotoxicity at 10 µM was 9.76%.
Under `N#Cc1cccc(N2CCCC3(CN(C(=O)c4ccc[nH]4)CCO3)C2)c1` (stereo not drawn) stands 13.3%.
Under `CCC1=N[C@@]2(CC[C@@H]3CN(CC4CC4)C[C@@H]32)C(=O)N1` stands 4.86%; under `Cn1cc(C2CC(=O)NC23CCN(C(=O)c2ccc[nH]2)CC3)cn1` (stereo not drawn), 8.94%.
Regarding `Cc1cc(C(=O)N2CCCC3(CCCN3Cc3cccnc3)C2)[nH]n1` (stereo not drawn), the cytotoxicity at 10 µM worked out at 8.07%.
With `O=C(Cc1ccccc1)N1CCC2(CC(=O)N(c3cccc(F)c3)C2)C1` (stereo not drawn), the cytotoxicity at 10 µM was -0.557%.
Consider `CN1CCOC(CNCc2nc(-c3ccoc3)no2)C1` (stereo not drawn), for which the cytotoxicity at 10 µM was -5.27%.
In the case of `CC(NC(N)=O)C(=O)NCc1cc(Br)ccc1F` (stereo not drawn) it was -3.02%; in that of `COc1ccccc1NCC(=O)NCc1scnc1C`, 5.48%.
In the case of `CCN(CC)C(=O)c1ccc(COc2ccccc2C#N)o1` it was 1.96%; in that of `CC(=O)NCCC(=O)NCc1ccc(Br)cc1Cl`, 0.871%.
For `CCO[C@@H]1CC[C@H]2[C@H]1OCCN2C(=O)CC1=CCCCC1`, the cytotoxicity at 10 µM came to 2.91%.
Take `CCN(C(=O)c1nc2c(s1)CCCN2C(C)=O)C(C)C`: the cytotoxicity at 10 µM was -0.802%.
Regarding `Cc1nccc([C@H]2C[C@@H]3CCN(Cc4ccco4)C[C@H]3O2)n1`, the cytotoxicity at 10 µM was -1.03%.
With `O=C(c1ccnnc1)N1C[C@H](OCc2ccccn2)[C@H]2COC[C@H]21`, the cytotoxicity at 10 µM is -7.52%.
As for `O=C(c1ccccn1)N1CCC2(CC1)COC(COc1cccnc1)C2` (stereo not drawn), the cytotoxicity at 10 µM is -1.98%.
As for `CC(C)C1CN(C(=O)c2csc(CN(C)C)n2)CCC(=O)N1CC1CC1` (stereo not drawn), the cytotoxicity at 10 µM is -1.74%.
In the case of `Cc1cc(C2CCC2)nc(N(C)Cc2ncccc2C)n1` it was -0.392%.
`NCCO[C@H]1C[C@@H](O)C12CCN(C(=O)CCOc1ccccc1)CC2`: the cytotoxicity at 10 µM stood at 3.12%.
In the case of `Cc1nn(C)c(C)c1C1COCCN1C(=O)CCc1ccccc1` (stereo not drawn), the cytotoxicity at 10 µM was -0.284%.
Under `CCOc1ncccc1NC(=O)NC1CCN(C(C)=O)CC1` stands -6.47%.
With `Cc1cc(C(=O)N2CCCC(n3cccn3)C2)c(C)n1C1CC1` (stereo not drawn), the cytotoxicity at 10 µM was -16.7%.
For `CC(C)CCC(=O)NCCc1ccn(-c2ccccc2)n1`, the cytotoxicity at 10 µM is -14.6%.
Under `Cc1ccccc1CN1CCN(C(C)c2nc(C3CC3)no2)CC1` (stereo not drawn) stands -22.2%; under `CN(Cc1cnn(C)c1)CC1CCCN1c1cccnn1` (stereo not drawn), -1.07%; under `Cc1cnn(CC2CCCCN2C(=O)c2ccc3[nH]cnc3c2)c1` (stereo not drawn), -9.75%.
As for `CCc1nnc2n1CCN(CC(=O)Nc1cc(C)on1)C2`, the cytotoxicity at 10 µM was 5.18%.
Under `COCCO[C@H]1CCN(c2ccc(C)nn2)[C@H]1Cc1cccnc1` stands 1.53%; under `COCC(=O)N1CCC2(CC1)CNc1ccc(F)cc12`, 12.2%.
Under `CCS(=O)(=O)N1CCOC2(CCCN(c3ccc(C)nn3)C2)C1` (stereo not drawn) stands 0.253%.
On to `CN1CCN(CC2CC2)C(=O)C12CCN(C(=O)c1ccnnc1)CC2`, for which the cytotoxicity at 10 µM was 8.49%.
In the case of `O=C([C@@H]1CC[C@@H]2[C@@H](CCN2c2ccncn2)O1)N1CCCCO1`, the cytotoxicity at 10 µM came out at 3.13%.
In the case of `CCOCC1CN(c2ccncn2)Cc2cnn(CC)c21` (stereo not drawn), the cytotoxicity at 10 µM is 3.04%.
Under `c1ccc(CO[C@@H]2CC[C@H]3[C@H]2OCCN3Cc2ccsc2)nc1` stands -4.69%; under `Cn1cc(CN2CCn3cnc(COCC4CC4)c3C2)cn1`, 3.71%; under `CCCn1nccc1NC(=O)CN1CCc2c(nc(C3CC3)n2C)C1`, 3.58%.
Take `CCc1cnc(N2C[C@@H]3C[C@H](C(=O)NC4CCC4)[C@H](C2)O3)nc1`: the cytotoxicity at 10 µM amounted to 5.74%.
